Shown are actives, neighbours in structure and some others; about 3.4% of the full set was active somewhere.
CHT inh – inhibitors of human choline transporter CHT. B-score at 10 µM. CHT-expressing cells, membrane potential dye, choline response; hits give low values. AID 488975, 2010. High affinity choline transporter 1 (Homo sapiens), Q9GZV3. 0.86% of 310,000 active;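 active = B-score over 3 SD under the library average, and starting fluorescence ratio not unusually high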;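 note: choline stimulus applied at its EC90 after an EC20 pre-addition; B-score computed on integrated fluorescence ratio after choline addition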
CHT allo act – CHT positive allosteric modulators, primary screen, cell-based, membrane potential dye, choline EC20; CHT-expressing cells; hits give high values; LV-AA mutant CHT in HEK293 cells; B-score at 10 µM; 0.49% of 310,000 active;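 active = initial fluorescence not abnormally high and integrated response B-score, plate-corrected, over 3 SD above library mean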
ANO1 block – TMEM16A chloride channel inhibitors, primary screen, cell-based, HTS. Anoctamin-1 (Mus musculus), Q8BHY3. normalized B-score (activity score, 25-100; higher = stronger inhibition) at 10 µM. HEK293 TMEM16A/YFP iodide influx fluorescence, ionomycin. 1.2% of 310,000 active;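 active = ratio plate-corrected score three or more library SD toward inhibition, starting fluorescence score within five deviations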;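 note: score derived from kinetic fluorescence span divided by baseline fluorescence per well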
Target sequence (Q8BHY3 whole entry, looked up): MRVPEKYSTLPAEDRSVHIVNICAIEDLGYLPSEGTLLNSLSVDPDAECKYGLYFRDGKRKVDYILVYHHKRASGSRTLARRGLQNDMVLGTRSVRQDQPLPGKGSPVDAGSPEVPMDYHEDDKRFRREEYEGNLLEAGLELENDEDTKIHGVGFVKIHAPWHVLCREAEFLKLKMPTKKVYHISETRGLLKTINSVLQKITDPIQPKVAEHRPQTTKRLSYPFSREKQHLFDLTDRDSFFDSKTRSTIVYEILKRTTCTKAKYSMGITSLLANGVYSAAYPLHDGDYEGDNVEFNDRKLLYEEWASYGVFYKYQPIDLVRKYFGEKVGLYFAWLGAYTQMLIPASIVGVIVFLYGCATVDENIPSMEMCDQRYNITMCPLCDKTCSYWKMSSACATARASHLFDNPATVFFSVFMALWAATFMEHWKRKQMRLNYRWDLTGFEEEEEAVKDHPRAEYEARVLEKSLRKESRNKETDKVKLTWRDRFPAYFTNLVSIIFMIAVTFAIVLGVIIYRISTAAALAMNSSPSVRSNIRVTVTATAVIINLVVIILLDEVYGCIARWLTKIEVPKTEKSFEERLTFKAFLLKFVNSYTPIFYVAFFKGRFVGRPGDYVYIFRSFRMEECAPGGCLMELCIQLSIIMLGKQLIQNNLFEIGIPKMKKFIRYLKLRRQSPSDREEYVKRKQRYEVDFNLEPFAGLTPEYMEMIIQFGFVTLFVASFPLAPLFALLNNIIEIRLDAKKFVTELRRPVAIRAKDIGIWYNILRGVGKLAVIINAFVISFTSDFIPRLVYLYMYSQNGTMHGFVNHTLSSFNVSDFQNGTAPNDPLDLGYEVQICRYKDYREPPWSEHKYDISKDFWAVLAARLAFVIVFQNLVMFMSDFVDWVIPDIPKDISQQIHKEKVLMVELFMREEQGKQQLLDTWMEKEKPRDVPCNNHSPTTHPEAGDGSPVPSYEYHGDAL
VIM-2 inhibitor – VIM-2 metallo-beta-lactamase inhibitors, primary screen, biochemical, epi-absorbance readout, Pseudomonas aeruginosa enzyme; purified VIM-2, nitrocefin hydrolysis, epi-absorbance fluorescence; inhibition, % at 5.6 µM; 0.89% of 290,000 active;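 active = inhibition above the mean of all tested compounds plus 3 SD, cutoff set per screening run, cut at about 7.5% in these data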;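 note: red hydrolysis product quenches plate fluorescence so inhibitors raise well fluorescence; 0% = enzyme with DMSO and 100% = DMSO without enzyme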
IMP-1 inhibitor – IMP-1 metallo-beta-lactamase inhibitors, primary screen, biochemical, epi-absorbance readout, Pseudomonas aeruginosa enzyme. purified IMP-1, nitrocefin hydrolysis, epi-absorbance fluorescence. inhibition, % at 5.6 µM. 0.45% of 290,000 active;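 active = inhibition above the mean plus 3 SD of all compounds in the same screening run, cut at about 4.5% in these data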;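 note: 0% = IMP-1 with DMSO and 100% = DMSO wells lacking enzyme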
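Material – recombinant IMP-1 enzyme, purified · Amount – IMP-1 0.2 nM before substrate addition · Medium – HEPES buffer pH 7.1 with ZnSO4 and Brij 35 · Timing – 25 °C, 15 min preincubation, 25 min reaction · Measured by – plate fluorescence quenching by hydrolysis product, ex 480/em 530 nm · Read-out – percent enzyme inhibition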
TMEM16A act – TMEM16A chloride channel activators or potentiators, primary screen, cell-based, HTS. B-score at 10 µM. HEK293 TMEM16A/YFP-H148Q/I152L, iodide quench fluorescence; hits give low values. 0.3% of 340,000 active. Anoctamin-1 (Mus musculus), Q8BHY3;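 active = fluorescence-ratio B-score plate-corrected deviation score at least 3 library SD below zero, with starting fluorescence score within 5 deviations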;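 note: channel opened by trigger with iodide after compound preincubation; score built on the fluorescence ratio of max minus min over baseline; more negative score means more quench and so TMEM16A activation or potentiation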
CHT activ conf – CHT activators, confirmation, cell-based, membrane potential dye, duplicate; shares compounds with CHT allo act; CHT-expressing cells, membrane potential dye fluorescence (FDSS); % of choline EC20–EC90 response window; HEK293 expressing CHT LV-AA mutant; choline added at its EC20; activation, % at 10 µM; 91% of 2,500 active; AID 504833, 2011;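 active = primary screen active, with duplicate mean activation above negative control mean plus 3 SD, cut at about 11% in these data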
HEK293 MP dye – membrane potential response in parental HEK293 cells, counter-screen for CHT activator project, cell-based, membrane potential dye; 62% of 2,500 active; membrane potential dye fluorescence (FDSS); measured after EC20 choline addition; ratio readout change at 10 µM, hits read low; shares compounds with CHT allo act;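 active = duplicate-averaged ratio beyond 3 SD from buffer wells, up or down, though filed actives are nearly all decreases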
Active calls of the source: *; i = inactive; · = no result given.

SMILES | CHT inh | CHT allo act | ANO1 block | VIM-2 inhibitor | IMP-1 inhibitor | TMEM16A act | CHT activ conf | HEK293 MP dye
CCOc1cccc2sc(N(CCN(C)C)C(=O)c3ccc4ccccc4c3)nc12 | i | 9.5* | i | -1 | -1 | i | 25* | -78*
COc1ccc(C(=O)CSc2nnc3ccc(-c4ccccn4)nn23)cc1 | i | i | i | 2 | -1 | i | · | ·
Cc1ccc(S(=O)(=O)C(C#N)c2nc3ccccc3nc2N2CCN(C)CC2)cc1 (configuration not stated) | i | i | i | -2 | -4 | i | · | ·
Cc1cccc(N(CC(=O)N/N=C/c2ccc(C(=O)O)cc2)S(=O)(=O)c2ccccc2)c1C | i | i | i | · | · | i | · | ·
COc1ccc(/C=N/N(C)C2=NCCN2)c(OC)c1OC | i | 7* | i | 0 | -3 | i | 48* | -30*
CN1CCN(c2nc(-c3cccs3)nc3ccccc23)CC1 | i | i | i | 1 | 0 | i | 39* | -65*
COC(=O)C1=C(C)N(Cc2ccccc2)C(=NCC(C)C)N[C@H]1c1ccccc1 | i | i | i | 0 | -2 | · | 35* | i
CN1CCN(C(=O)CSc2nc(-c3ccncc3)ccc2C#N)CC1 | i | 8.1* | i | 2 | -3 | i | 44* | -37*
O=C(NCC(c1ccco1)N1CCN(c2ccc(F)cc2)CC1)C(=O)NC1CCCC1 (configuration not stated) | i | i | i | · | · | i | · | ·
COc1cc(-c2nnc(SCC(=O)c3ccc(C)cc3)o2)cc(OC)c1OC | i | i | i | -2 | -2 | i | · | ·
Cc1ccc(/C=C/C(=O)NCCc2cccc(Cl)c2)o1 | i | i | i | 0 | -1 | i | · | ·
CCOC(=O)c1oc2ccc(CNCCO)c(Cl)c2c1C | i | 8.3* | i | 1 | -3 | i | 37* | -29*
Cn1c(=O)c2c(-c3ccccc3)n(CCCN3CCOCC3)cc2n(C)c1=O | i | i | i | 6 | -5 | i | 79* | -52*
COc1cc(C(=O)OCC(=O)NC2CCCCC2)cc(OC)c1OC | · | · | · | · | · | i | · | ·
COC(=O)[C@H](Cc1c[nH]c2ccccc12)NC(=O)NCc1ccc(OC)cc1 | i | i | i | -3 | -1 | i | · | ·
CN1C(C(=O)N2CCc3ccccc3C2)=CC(c2ccc(F)cc2)=NS1(=O)=O | i | 6.7* | i | -3 | -1 | i | 13* | i
Nc1c(C(=O)NCc2ccc3c(c2)OCO3)c2nc3ccccc3nc2n1CCCN1CCOCC1 | i | 7.4* | i | 1 | -3 | i | 12* | i
COc1ccccc1N1CCN(C(=O)C2CCCN(c3ncnc4c3nc3n4CCCCC3)C2)CC1 (configuration not stated) | i | i | i | -1 | -1 | i | · | ·
Cc1ccnc(SCCn2c(N3CCOCC3)nc3c2c(=O)[nH]c(=O)n3C)n1 | i | 10* | i | 0 | -3 | i | 65* | -58*
COc1ccc(C(=O)c2coc3ccc(O)c(CN4CCOCC4)c23)cc1 | i | i | i | -5 | -5 | i | 18* | i
Cc1cc(OCC(=O)OCC(=O)NCCN2C(=O)CSC2=O)ccc1Cl | · | · | · | · | · | i | · | ·
O=C(CSc1nnc(NC(=O)c2c(F)cccc2F)s1)NCc1ccco1 | i | i | i | · | · | i | · | ·
COc1ccc(C(CCNCc2ccc(OC)c(OC)c2)c2ccc(F)cc2)cc1 (configuration not stated) | i | 7.4* | i | -1 | -1 | i | 28* | i
Cc1ccc(S(=O)(=O)N(C)C)cc1NC(=S)NC(=O)C12CC3CC(CC(C3)C1)C2 | i | i | i | -7 | -2 | i | 3 | i
CSCCC(NC(=O)c1ccco1)C(=O)Nc1ccncc1 (configuration not stated) | i | i | i | 1 | -3 | i | · | ·
SMILES | CHT inh | CHT allo act | ANO1 block | VIM-2 inhibitor | IMP-1 inhibitor | TMEM16A act | CHT activ conf | HEK293 MP dye
CCN1C(=NCc2cccc(Cl)c2)N[C@@H](c2cccc(F)c2)C(C(=O)OC)=C1C | i | i | i | -3 | -4 | i | 1 | i
COc1cccc(NC(=O)c2ccc3nc(C)sc3c2)c1 | i | i | i | -1 | 0 | i | · | ·
CCNC(=O)c1cc2c(=O)n3cccc(C)c3nc2n(CCc2ccccc2)c1=N | i | i | i | -2 | -3 | i | · | ·
Cn1c(=O)c(=O)n(C)c2cc(N3CCOCC3)c(NS(=O)(=O)c3ccc(Br)cc3)cc21 | i | 7.1* | i | -1 | -2 | i | 53* | -43*
CCCCC(CCC(=O)O)(C(=O)OCC)c1csc(Nc2ccc(OCC)cc2)n1 (configuration not stated) | i | i | i | 4 | -3 | i | · | ·
COc1ccc(CN2CCC(Cc3ccccc3)CC2)cc1OC | i | i | i | -3 | -3 | i | · | ·
CC(=O)Nc1ccc(C=NNc2ccc([N+](=O)[O-])cc2S(=O)(=O)Nc2ccccc2C(=O)O)cc1 | · | · | · | · | · | i | · | ·
COCCn1c(SCC(=O)Nc2cccc(F)c2)nc2c(c1=O)SCC2 | i | i | i | 0 | 0 | i | · | ·
COc1ccc2c(CC(=O)NNC(=O)c3ccc(O)cc3)coc2c1 | · | · | · | · | · | i | · | ·
C/C(=N/NC(=O)c1cnccn1)c1ccncc1 | i | 6.4* | i | -3 | -3 | i | 49* | -40*
O=C(C(Br)=Cc1ccccc1)c1ccccc1 | · | · | · | · | · | i | · | ·
Cc1noc(C)c1CSc1nc2ccccc2c(=O)n1-c1ccccc1 | i | 9.3* | i | 2 | 0 | i | 35* | i
CCn1cc(C(=O)OCC(=O)NCc2ccc3c(c2)OCO3)c(=O)c2ccc(C)nc21 | i | 10* | i | -1 | -4 | i | 60* | -56*
CC1C=Cc2ccccc2N1C(=O)c1ccccc1 (configuration not stated) | i | i | i | -2 | -2 | i | · | ·
CCC(C)(C)NC(=O)C(c1ccccc1)N(Cc1cccs1)C(=O)Cn1nnc2ccccc21 (configuration not stated) | i | i | i | 0 | -1 | i | 19* | i
CC(C)CN1CCC(=O)N([C@H](CSc2ccccc2)Cc2ccccc2)CC1 | i | 13* | i | 0 | -3 | i | 42* | i
Cc1ccc(S(=O)(=O)N2CCN(C(=O)Cn3nc(C)c([N+](=O)[O-])c3C)CC2)cc1 | · | · | · | · | · | i | · | ·

Bioassay records: PubChem, several laboratories
